Assay results published in ChEMBL document CHEMBL5058577, “EUbOPEN Chemogenomics Library 2 (Multiplex)” (2022).

System: HEK-293T
Experiment: Multiplex assay against HEK293T
Type: toxicity, cell-based
Conditions: human
Method in brief: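 Phenotypes for tubulin, mitochondrial mass and membrane permeability are expressed as per cents of healthy-nucleus cells. Cells were stained live at seeding with Hoechst33342, BioTracker Green Microtubule Cytoskeleton Dye, MitoTracker Red and Annexin V Alexa Fluor 680, then imaged after compound addition on a CQ1 microscope at 37°C and 5% CO2. Machine-learning gating in CellPathfinder separated Hoechst high-intensity objects from normal cells, divided normal cells by nuclear state (healthy, pyknosed, fragmented) and divided pyknosed cells into mitotic or apoptotic.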

[1] = 12 h, 1 µM, compound concentration 1 uM, replicate 1
[2] = 12 h, 1 µM, compound concentration 1 uM, replicate 2
[3] = 12 h, 10 µM, compound concentration 10 uM, replicate 1
[4] = 12 h, 10 µM, compound concentration 10 uM, replicate 2
[5] = 24 h, 1 µM, compound concentration 1 uM, replicate 1
[6] = 24 h, 1 µM, compound concentration 1 uM, replicate 2
[7] = 24 h, 10 µM, compound concentration 10 uM, replicate 1
[8] = 24 h, 10 µM, compound concentration 10 uM, replicate 2
[9] = 48 h, 1 µM, compound concentration 1 uM, replicate 1
[10] = 48 h, 1 µM, compound concentration 1 uM, replicate 2
[11] = 48 h, 10 µM, compound concentration 10 uM, replicate 1
[12] = 48 h, 10 µM, compound concentration 10 uM, replicate 2

For `CC(C)C[C@H](CO)Nc1nc(S[C@@H](C)c2ccccc2)nc2nc(N)sc12` [AZD-8797], the “Population Apoptotic (%)” value [1] was 39%, the “Population Fragmented Nuclei (%)” value [1] was 2% and the “Population Healthy Nuclei (%)” value [1] was 81%. For the same compound, the “Population Hoechst High Intensity Objects (%)” value [1] was 4%, the “Population Membrane Permeable-Phenotype (%)” value [1] was 0% and the “Population Mitochondria Different-Phenotype (%)” value [1] was 44%. The “Population Mitotic Cells (%)” value [1] was 60%, the “Population Normal (%)” value [1] was 95% and the “Population Pyknosed Nuclei (%)” value [1] was 15%. The “Population Tubulin-Different-Phenotype (%)” value [1] was 27%, the “Total Cell Count” value [1] was 326 and the “Population Apoptotic (%)” value [2] was 46%. The “Population Fragmented Nuclei (%)” value [2] was 8%, the “Population Healthy Nuclei (%)” value [2] was 72% and the “Population Hoechst High Intensity Objects (%)” value [2] was 7%. The “Population Mitochondria Different-Phenotype (%)” value [2] was 57%, the “Population Mitotic Cells (%)” value [2] was 53% and the “Population Normal (%)” value [2] was 92%. For the same compound, the “Population Pyknosed Nuclei (%)” value [2] was 18%, the “Population Tubulin-Different-Phenotype (%)” value [2] was 22% and the “Total Cell Count” value [2] was 356. The “Population Apoptotic (%)” value [3] was 65%, the “Population Fragmented Nuclei (%)” value [3] was 9% and the “Population Healthy Nuclei (%)” value [3] was 71%. For the same compound, the “Population Hoechst High Intensity Objects (%)” value [3] was 10%, the “Population Membrane Permeable-Phenotype (%)” value [3] was 0% and the “Population Mitochondria Different-Phenotype (%)” value [3] was 70%. For the same compound, the “Population Mitotic Cells (%)” value [3] was 34%, the “Population Normal (%)” value [3] was 89% and the “Population Pyknosed Nuclei (%)” value [3] was 18%. For the same compound, the “Population Tubulin-Different-Phenotype (%)” value [3] was 56%, the “Total Cell Count” value [3] was 279 and the “Population Apoptotic (%)” value [4] was 67%. The “Population Fragmented Nuclei (%)” value [4] was 6%, the “Population Healthy Nuclei (%)” value [4] was 75% and the “Population Mitochondria Different-Phenotype (%)” value [4] was 75%. For the same compound, the “Population Mitotic Cells (%)” value [4] was 32%, the “Population Tubulin-Different-Phenotype (%)” value [4] was 39% and the “Total Cell Count” value [4] was 345. The “Population Apoptotic (%)” value [5] was 37%, the “Population Fragmented Nuclei (%)” value [5] was 7% and the “Population Healthy Nuclei (%)” value [5] was 76%. For the same compound, the “Population Hoechst High Intensity Objects (%)” value [5] was 3%, the “Population Membrane Permeable-Phenotype (%)” value [5] was 0% and the “Population Mitochondria Different-Phenotype (%)” value [5] was 25%. The “Population Mitotic Cells (%)” value [5] was 62%, the “Population Normal (%)” value [5] was 97% and the “Population Pyknosed Nuclei (%)” value [5] was 15%. For the same compound, the “Population Tubulin-Different-Phenotype (%)” value [5] was 16%, the “Total Cell Count” value [5] was 400 and the “Population Apoptotic (%)” value [6] was 45%. The “Population Healthy Nuclei (%)” value [6] was 81%, the “Population Hoechst High Intensity Objects (%)” value [6] was 5% and the “Population Mitochondria Different-Phenotype (%)” value [6] was 42%. The “Population Mitotic Cells (%)” value [6] was 54%, the “Population Normal (%)” value [6] was 94% and the “Population Pyknosed Nuclei (%)” value [6] was 11%. The “Population Tubulin-Different-Phenotype (%)” value [6] was 14%, the “Total Cell Count” value [6] was 421 and the “Population Apoptotic (%)” value [7] was 54%. For the same compound, the “Population Fragmented Nuclei (%)” value [7] was 8%, the “Population Healthy Nuclei (%)” value [7] was 73% and the “Population Hoechst High Intensity Objects (%)” value [7] was 9%. The “Population Membrane Permeable-Phenotype (%)” value [7] was 0%, the “Population Mitochondria Different-Phenotype (%)” value [7] was 64% and the “Population Mitotic Cells (%)” value [7] was 45%. For the same compound, the “Population Normal (%)” value [7] was 90%, the “Population Pyknosed Nuclei (%)” value [7] was 17% and the “Population Tubulin-Different-Phenotype (%)” value [7] was 39%. The “Total Cell Count” value [7] was 346, the “Population Apoptotic (%)” value [8] was 51% and the “Population Fragmented Nuclei (%)” value [8] was 9%. For the same compound, the “Population Healthy Nuclei (%)” value [8] was 77%, the “Population Hoechst High Intensity Objects (%)” value [8] was 8% and the “Population Mitochondria Different-Phenotype (%)” value [8] was 71%. The “Population Mitotic Cells (%)” value [8] was 48%, the “Population Normal (%)” value [8] was 91% and the “Population Pyknosed Nuclei (%)” value [8] was 12%. The “Population Tubulin-Different-Phenotype (%)” value [8] was 36%, the “Total Cell Count” value [8] was 393 and the “Population Apoptotic (%)” value [9] was 43%. The “Population Fragmented Nuclei (%)” value [9] was 15%, the “Population Healthy Nuclei (%)” value [9] was 78% and the “Population Hoechst High Intensity Objects (%)” value [9] was 1%. For the same compound, the “Population Membrane Permeable-Phenotype (%)” value [9] was 0%, the “Population Mitochondria Different-Phenotype (%)” value [9] was 16% and the “Population Mitotic Cells (%)” value [9] was 56%. The “Population Normal (%)” value [9] was 98%, the “Population Pyknosed Nuclei (%)” value [9] was 6% and the “Population Tubulin-Different-Phenotype (%)” value [9] was 10%. For the same compound, the “Total Cell Count” value [9] was 663, the “Population Apoptotic (%)” value [10] was 24% and the “Population Fragmented Nuclei (%)” value [10] was 12%. For the same compound, the “Population Healthy Nuclei (%)” value [10] was 79%, the “Population Hoechst High Intensity Objects (%)” value [10] was 3% and the “Population Membrane Permeable-Phenotype (%)” value [10] was 1%. The “Population Mitochondria Different-Phenotype (%)” value [10] was 24%, the “Population Mitotic Cells (%)” value [10] was 75% and the “Population Normal (%)” value [10] was 96%. The “Population Pyknosed Nuclei (%)” value [10] was 8%, the “Population Tubulin-Different-Phenotype (%)” value [10] was 13% and the “Total Cell Count” value [10] was 681. The “Population Apoptotic (%)” value [11] was 60%, the “Population Fragmented Nuclei (%)” value [11] was 16% and the “Population Healthy Nuclei (%)” value [11] was 72%. The “Population Hoechst High Intensity Objects (%)” value [11] was 7%, the “Population Membrane Permeable-Phenotype (%)” value [11] was 0% and the “Population Mitochondria Different-Phenotype (%)” value [11] was 57%. The “Population Mitotic Cells (%)” value [11] was 39%, the “Population Normal (%)” value [11] was 92% and the “Population Pyknosed Nuclei (%)” value [11] was 11%. The “Population Tubulin-Different-Phenotype (%)” value [11] was 28%, the “Total Cell Count” value [11] was 416 and the “Population Apoptotic (%)” value [12] was 52%. The “Population Fragmented Nuclei (%)” value [12] was 15%, the “Population Healthy Nuclei (%)” value [12] was 75% and the “Population Hoechst High Intensity Objects (%)” value [12] was 6%. The “Population Mitochondria Different-Phenotype (%)” value [12] was 52%, the “Population Mitotic Cells (%)” value [12] was 47% and the “Population Normal (%)” value [12] was 93%. The “Population Pyknosed Nuclei (%)” value [12] was 8%, the “Population Tubulin-Different-Phenotype (%)” value [12] was 21% and the “Total Cell Count” value [12] was 530.
